# Shown are actives, neighbours in structure and some others; about 3.7% of the full set was active somewhere.
# MPTP inh: mitochondrial permeability transition pore inhibitors, primary screen, biochemical, isolated mouse mitochondria, absorbance; inhibition, % at 10 µM; actives 1.4% (n = 360,000); Ca2+ swelling absorbance, 30 min; AID 602449, 2012;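 active = inhibition of 50% or more, scaled per plate between neutral and stimulator controls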;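 also: 0% = DMSO wells given calcium and 100% = 1 mM EGTA wells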
# aDG glyco up: activators of alpha-DG glycosylation, primary screen, uHTS, Pro5-aDG cells, AlphaScreen. activation, % at 10 µM. alpha-DG glycosylation AlphaScreen (IIH6); 0% Pro5, 100% B10-LARGE cell signal. actives 0.22% (n = 360,000);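 active = activation of at least 8% versus controls, or a plate z-score of at least 8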;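 also: Pro5 are CHO cells carrying HIG-tagged alpha-DG that lacks glycosylation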
# proCasp7 act: procaspase-7 activators, primary screen, counter-screen for procaspase-3 activator project, biochemical, absorbance, HTS, human; recombinant procaspase-7, Ac-DEVD-pNA absorbance 405 nm; D23A/D198A/D206A triple mutant, cannot self-cleave; scale: DMSO 0, 5 µM enzyme 100; activation, % at 8.5 µM; actives 0.093% (n = 330,000); AID 463210, 2010;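 active = percent activation above the screen-wide mean plus 3 SD, cut at about 25% in these data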
# Target sequence (P55210 whole entry D23A/D198A/D206A): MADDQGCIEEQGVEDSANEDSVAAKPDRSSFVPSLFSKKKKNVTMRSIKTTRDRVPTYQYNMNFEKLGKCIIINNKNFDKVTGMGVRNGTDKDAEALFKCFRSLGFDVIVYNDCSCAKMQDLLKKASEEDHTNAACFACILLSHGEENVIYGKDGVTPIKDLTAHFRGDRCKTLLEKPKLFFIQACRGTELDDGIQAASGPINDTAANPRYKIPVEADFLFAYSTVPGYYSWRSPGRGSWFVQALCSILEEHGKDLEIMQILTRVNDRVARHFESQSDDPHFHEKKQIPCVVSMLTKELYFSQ
#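 signal = Epi-absorbance of released pNA at 405 nm, two timepoints | assay system = Uncleavable procaspase-7 mutant enzyme | reagent = Ac-DEVD-pNA substrate, 400 µM as added | times = 1 h enzyme–compound preincubation and 2 h substrate reaction, both 25 °C | benchmarks = low DMSO alone, high DMSO plus 5 µM PC-7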
# proCasp3 act: activators of human procaspase-3 D3A mutant, primary screen, biochemical, absorbance, PC-3 D3A mutant, single concentration; Caspase-3 (Homo sapiens), P42574; actives 0.11% (n = 330,000); activation, % at 8.5 µM; recombinant procaspase-3 D3A, Ac-DEVD-pNA absorbance 405 nm;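 active = activation above the mean of all tested compounds plus 3 SD, cut at about 21% in these data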;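 also: 0% = DMSO alone and 100% = DMSO wells spiked with extra 5 µM PC-3 D3A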
# Target sequence (P42574 whole entry D9A/D28A/D175A): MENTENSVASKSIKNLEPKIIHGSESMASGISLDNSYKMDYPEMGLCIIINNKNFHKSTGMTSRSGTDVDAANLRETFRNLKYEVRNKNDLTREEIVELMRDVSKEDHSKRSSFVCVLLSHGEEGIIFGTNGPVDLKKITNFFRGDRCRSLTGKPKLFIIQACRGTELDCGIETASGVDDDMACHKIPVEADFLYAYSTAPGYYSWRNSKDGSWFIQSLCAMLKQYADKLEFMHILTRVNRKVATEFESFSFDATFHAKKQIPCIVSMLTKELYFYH
#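 Assay system: Autoprocessing-dead procaspase-3 D3A mutant enzyme; also added: Ac-DEVD-pNA; doses: one concentration, 8.5 µM nominal, 0.8% DMSO; times: 1 h compound preincubation, 2 h substrate hydrolysis at 25 °C; technique: 405 nm absorbance of p-nitroaniline, reads at 0 and 120 min; measure: % activation between DMSO and enzyme-spiked controls; repeats: single replicate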
# GRIN3A LBD mod: binders of NR3A ligand-binding domain, primary screen, biophysical, differential scanning fluorimetry, uHTS; Glutamate receptor ionotropic, NMDA 3A (GRIN3A) ligand-binding domain; NR3A LBD differential scanning fluorimetry, Tm shift; 0% = protein alone, 100% = glycine-bound protein; Tm shift relative to glycine control, % at 25 µM; actives 2.5% (n = 340,000); AID 1259313, 2017;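 active = melting temperature shift of at least 10% of the positive control shift, at one fixed dose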
# * marks the source's active call; other numbers are inactive results; nt = no result given.
SMILES,MPTP inh,aDG glyco up,proCasp7 act,proCasp3 act,GRIN3A LBD mod
Brc1ccc(OCc2ccccc2)c(CNCc2ccncc2)c1,3.9,0.1,2.9,1.3,11.2*
CCC(=O)Nc1nnc(SCC(=O)Nc2ccc3c(c2)OCCO3)s1,0.1,-0.3,7.3,-1.7,0.7
CCCCOC(=O)C1C2CCC(O2)C1C(=O)OCC (configuration not stated),-1.1,-0.2,nt,nt,1.8
COC(=O)[C@]12CCCCC=C1N(Cc1ccco1)C(=O)[C@H](CC(=O)N1CCC(c3ccccc3)CC1)C2,-0.7,1.1,nt,nt,nt
COc1ccc(NC(=O)CC2C(=O)NCCN2C(=O)Nc2ccc(C(F)(F)F)cc2)cc1 (configuration not stated),0.7,-0.3,-3.3,0.0,2.2
Cc1cccc(C2=NN(c3ccccc3)[C@H](CO)[C@H]2c2ccc(Cl)cc2)c1,0.1,4.6,8.5,19.1,22.7*
O=C(Nc1ccc(F)cc1)C(c1ccccc1)N1CCN(CC(=O)N2CCCC2)CC1 (configuration not stated),-0.7,0.3,14.6,-2.0,-0.2
N#Cc1c(N)n(-c2ccccc2)c(=O)c2cc([N+](=O)[O-])ccc12,0.1,-0.5,-0.7,0.6,25.1*
O=C(CC1Nc2ccccc2NC1=O)Nc1cc(Cl)cc(Cl)c1 (configuration not stated),4.2,0.7,-9.1,-5.5,29.3*
COc1ccc(N=C2SC(CC(=O)Nc3cccc(Cl)c3)C(=O)N2Cc2ccco2)cc1 (configuration not stated),5.4,0.2,-5.1,-1.1,11.8*
O=C(/C=C/c1ccccc1)Nc1ccc2c(c1)C(=O)NC2=O,0.8,0.6,-23.6,-24.2,14.2*
CC1=C(C(=O)NC2CCC(C)CC2)C2(CCC(C)CC2)OC1=O (configuration not stated),0.2,1.2,1.8,1.8,13.5*
O=C(Nc1ccc(NC(=O)c2ccc3c(c2)OCCO3)cc1)c1ccccc1,0.8,0.2,-5.7,-14.7,11.9*
O=[N+]([O-])c1ccc(S(=O)(=O)NN=Cc2ccc(Cl)c(Cl)c2)cc1,45.5,0.3,nt,nt,12.3*
CCN(CC)CCNC(=O)C(Oc1ccccc1)Oc1ccccc1,-0.5,0.0,4.1,-2.8,30.7*
Cc1c(C(=O)Nc2ccccc2N2CCN(C)CC2)oc2ccc(F)cc12,7.4,-0.3,nt,nt,4.4
Cc1noc(/C=C/N(C)C)c1S(=O)(=O)N1CCCC(C(=O)N2CCCCC2)C1 (configuration not stated),2.6,-0.1,5.0,-9.6,14.1*
CN1C(C(=O)NCc2ccco2)CC2Cn3c(nc4cc5ccccc5cc43)C21 (configuration not stated),0.1,0.1,-9.5,-4.1,10.1*
O=C(Nc1cccc(S(=O)(=O)N2CCOCC2)c1)c1cccc(S(=O)(=O)N2CCCCC2)c1,-0.6,0.2,nt,nt,-1.0
COc1ccc(NC(=O)CSc2nc3ccc(Nc4nc(N5CCOCC5)nc(N5CCOCC5)n4)cc3s2)cc1,1.7,0.0,1.6,-6.0,1.8
CC1CCCC(NC(=S)NC(=O)c2ccco2)C1C (configuration not stated),-1.1,0.1,-1.7,-4.0,2.5
CC(C)(C)NCCCCOc1ccccc1F,-2.3,0.2,5.1,0.4,0.1
CN(C)CCCN(Cc1ccccc1)C(=S)Nc1cccc(C(F)(F)F)c1,-1.7,0.7,-2.4,1.4,-0.4
CS(=O)(=O)c1ccc(Cl)c(NC(=O)c2cc(S(=O)(=O)N3CCOCC3)ccc2N2CCCC2)c1,0.2,-0.3,-1.8,3.6,-1.9
FC(F)Sc1nc(-c2ccccc2)c(-c2ccccc2)n1C(F)F,0.3,0.1,2.1,0.2,18.1*
SMILES,MPTP inh,aDG glyco up,proCasp7 act,proCasp3 act,GRIN3A LBD mod
Cc1cc2n(n1)C(c1c[nH]c3ccccc13)Nc1ccccc1-2 (configuration not stated),6.3,-0.1,-4.3,-7.9,31.5*
COc1cc(C(=O)N2CCCC(c3cc(C(=O)NCc4ccccc4)no3)C2)cc(OC)c1C (configuration not stated),0.1,0.3,nt,nt,nt
CCOC(=O)C(=CNc1cccnc1Oc1ccc(C)c2c1CCC2)C(=O)OCC,5.7,0.7,0.1,4.2,0.0
CCOC(=O)CCCCCC(=O)Nc1ccc2c(c1)C(=O)N([C@@H](C)CO)C[C@@H](C)[C@H](CN(C)C(=O)Nc1ccccc1)OCCCC[C@H](C)O2,-2.2,0.0,nt,nt,nt
CC(=O)Nc1ccc(N(CC(O)Cn2c3ccccc3c3ccccc32)S(=O)(=O)c2ccc(C)cc2)cc1 (configuration not stated),-34.0,0.2,10.5,-8.9,22.2*
O=C(CS(=O)(=O)Cc1ccccc1)Nc1ccc2c(c1)OCO2,-0.6,0.0,-4.0,4.2,0.5
O=S(=O)(Nc1ccc(F)cc1)N1CCOCC1,-1.1,-0.1,3.9,2.2,-0.9
O=C(Nc1ccc(NC(=O)c2cccs2)cc1)c1ccc2c(c1)OCCO2,0.8,-0.1,-5.4,0.1,28.7*
CCOCC(=O)Nc1ccc(S(=O)(=O)NCCc2ccccc2)cc1,-1.0,0.2,4.0,2.8,11.4*
O=C(Nc1cccc2ncccc12)c1ccc(F)cc1,1.1,0.0,4.6,8.8,11.6*
NC1=C(Cl)C(=O)c2ccccc2C1=O,1.0,21.6*,nt,nt,-0.3
COc1cc(/C=N/Nc2ncnc3sc4c(c23)CCC4)ccc1O,-0.3,-0.5,nt,nt,29.5*
COc1ccc(/C=N/NC(=O)CCSc2nc3ccccc3s2)cc1OC,0.7,-0.1,4.5,1.0,-3.0
COc1ccc(CC(=O)N2CCC(n3nccc3NC(=O)C3CCOC3)CC2)cc1 (configuration not stated),-0.8,-0.1,1.9,2.1,-0.2
COC(=O)c1cccc(NC(=O)C(C)N2C(=O)c3ccccc3C2=O)c1 (configuration not stated),2.4,-0.1,6.7,-5.2,0.5
CCN(CC)Cc1ccc(OC)c(Cl)c1,1.0,0.0,6.1,-8.1,13.9*
O=C(NCC(c1ccco1)N1CCN(c2ccc(F)cc2)CC1)C1CCCCC1 (configuration not stated),-0.6,0.0,-7.4,1.4,0.5
